Test [1] addresses T1, 5-hydroxytryptamine receptor 1A (Mus musculus) (UniProt Q64264).
T1 sequence (whole entry): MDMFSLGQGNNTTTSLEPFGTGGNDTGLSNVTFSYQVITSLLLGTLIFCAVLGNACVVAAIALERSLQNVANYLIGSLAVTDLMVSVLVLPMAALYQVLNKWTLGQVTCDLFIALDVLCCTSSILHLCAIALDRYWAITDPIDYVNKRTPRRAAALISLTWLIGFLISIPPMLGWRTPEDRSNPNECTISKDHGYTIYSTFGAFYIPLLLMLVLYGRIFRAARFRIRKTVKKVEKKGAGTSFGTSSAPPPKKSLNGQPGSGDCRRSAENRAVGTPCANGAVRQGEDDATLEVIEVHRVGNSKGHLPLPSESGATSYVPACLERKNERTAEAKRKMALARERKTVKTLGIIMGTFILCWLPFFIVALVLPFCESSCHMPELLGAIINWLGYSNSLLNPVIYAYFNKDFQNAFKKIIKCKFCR
In words: Compound was tested for hypothermia with the activation of presynaptic 5-HT1A receptor agonist (8-OH-DPAT) in mice; Antagonist. To be noted: filed as antagonist. It counts as functional.

For test [2], the species on record is Mus musculus. In words: Ability to inhibit 8-OH-DPAT-induced hypothermia was taken as a measure of presynaptic antagonistic activity; Antagonist. It is filed as functional, organism-based. Conditions: filed as antagonist.
In test [3] the target is T2, 5-hydroxytryptamine receptor 1A (Rattus norvegicus, UniProt P19327).
T2 sequence (P19327 whole entry): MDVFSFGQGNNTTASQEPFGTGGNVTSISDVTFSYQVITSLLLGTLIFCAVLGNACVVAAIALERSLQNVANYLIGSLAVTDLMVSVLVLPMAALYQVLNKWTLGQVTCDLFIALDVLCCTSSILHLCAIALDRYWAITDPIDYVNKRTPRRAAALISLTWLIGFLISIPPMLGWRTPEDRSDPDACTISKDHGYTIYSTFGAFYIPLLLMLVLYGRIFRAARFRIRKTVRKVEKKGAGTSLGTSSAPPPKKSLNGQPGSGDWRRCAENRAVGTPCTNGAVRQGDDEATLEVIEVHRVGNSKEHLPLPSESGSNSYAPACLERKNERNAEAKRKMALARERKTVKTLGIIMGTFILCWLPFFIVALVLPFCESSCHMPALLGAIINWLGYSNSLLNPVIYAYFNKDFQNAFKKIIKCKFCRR
Nature of the test: Ability to bind to central serotonin 5-hydroxytryptamine 1A receptor in vitro in hippocampus of the rat brain using [3H]8-OH-DPAT radioligand. It counts as tissue-based. Summed up:
(§1)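 Competition binding in rat brain tissue: hippocampus with [3H]-8-OH-DPAT (5-HT1A); cortex with [3H]-ketanserin (5-HT2A) or [3H]-prazosin (α1). Ki from at least three experiments using 10–14 concentrations (10⁻¹⁰–10⁻⁵ M), each in triplicate.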

In test [4] the target is 5-hydroxytryptamine receptor 2A (Rattus norvegicus, UniProt P14842). Nature of the test: Ability to bind to central serotonin 5-hydroxytryptamine 2A receptor in vitro in cortex of the rat brain using [3H]ketanserin radioligand. It counts as tissue-based. Summed up:
as §1

In test [5] the test system is Rattus norvegicus. In words: Effect of compound administered 60 min before the test in the forced swimming test in Rat (8 rats per group) at 5 mg/kg. It is filed as functional. The gist of the method: (§2)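 Male Wistar rats, n=8/group; forced swim per Porsolt: 15 min pretest in cylinders with 15 cm water at 25 °C, retest 24 h later; total immobility over 5 min. Drug ip 60 min before test; imipramine in saline, test compound suspended in 1% Tween 80; Dunnett test vs vehicle.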

Test [6] deals with D(2) dopamine receptor (Rattus norvegicus, UniProt P61169). Nature of the test: Ability to bind to Dopamine receptor D2 in vitro in rat sriatal membranes using [3H]spiperone radioligand. It counts as cell membranes. The gist of the method:
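Rat striatal membranes with [3H]spiperone; ketanserin 50 nM in buffer to block 5-HT2A binding; nonspecific binding with (±)-butaclamol 5 μM; 50 mM potassium phosphate pH 7.4; 37 °C, 30 min; vacuum filtration onto glass fiber, scintillation counting. Ki via Cheng-Prusoff from ≥3 experiments, 10 concentrations in triplicate.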

For test [7], the system named is Rattus norvegicus. In words: Effect of Compound administered 60 min before the test in the conflict drinking test in rat (n = 8 rats/group) at 5 mg/kg. It counts as functional. Summed up:
(§3)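 Male Wistar rats (250-300 g), compound suspended in 1% aqueous Tween 80, given ip (2 mL/kg) 60 min before test. Rats adapted 10 min to chamber, water-deprived 24 h, readapted 10 min with bottle, 30 min home-cage drinking, deprived another 24 h. After 30 s free drinking, licks punished by 0.5 mA shock; shocks accepted in 5 min counted. n=8/group; ANOVA with Dunnett test.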

Test [8] concerns the target T1, 5-hydroxytryptamine receptor 1A (Mus musculus). In words: The hypothermia produced in mice was regarded as a measure of presynaptic 5-HT1A receptor agonistic activity; Agonist. It counts as functional. Conditions: filed as agonist.
Test [9] concerns the target T3, Adrenergic receptor alpha-1 (Rattus norvegicus, UniProt P15823+P23944+P43140).
T3 sequence (P15823 whole entry): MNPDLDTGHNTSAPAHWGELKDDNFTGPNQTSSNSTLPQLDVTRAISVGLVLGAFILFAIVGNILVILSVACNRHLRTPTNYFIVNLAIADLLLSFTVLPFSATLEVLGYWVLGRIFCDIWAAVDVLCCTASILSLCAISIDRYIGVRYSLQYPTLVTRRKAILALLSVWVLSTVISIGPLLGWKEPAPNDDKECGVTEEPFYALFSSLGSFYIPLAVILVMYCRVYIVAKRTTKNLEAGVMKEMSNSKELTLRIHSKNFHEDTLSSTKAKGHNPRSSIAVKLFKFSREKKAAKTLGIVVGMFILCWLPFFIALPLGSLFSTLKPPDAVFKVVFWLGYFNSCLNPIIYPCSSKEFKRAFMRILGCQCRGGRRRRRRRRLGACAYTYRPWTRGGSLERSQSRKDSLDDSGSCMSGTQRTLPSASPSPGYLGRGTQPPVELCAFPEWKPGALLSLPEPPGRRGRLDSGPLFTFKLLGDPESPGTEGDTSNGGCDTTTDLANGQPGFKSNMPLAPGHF
T3 sequence (P23944 whole entry): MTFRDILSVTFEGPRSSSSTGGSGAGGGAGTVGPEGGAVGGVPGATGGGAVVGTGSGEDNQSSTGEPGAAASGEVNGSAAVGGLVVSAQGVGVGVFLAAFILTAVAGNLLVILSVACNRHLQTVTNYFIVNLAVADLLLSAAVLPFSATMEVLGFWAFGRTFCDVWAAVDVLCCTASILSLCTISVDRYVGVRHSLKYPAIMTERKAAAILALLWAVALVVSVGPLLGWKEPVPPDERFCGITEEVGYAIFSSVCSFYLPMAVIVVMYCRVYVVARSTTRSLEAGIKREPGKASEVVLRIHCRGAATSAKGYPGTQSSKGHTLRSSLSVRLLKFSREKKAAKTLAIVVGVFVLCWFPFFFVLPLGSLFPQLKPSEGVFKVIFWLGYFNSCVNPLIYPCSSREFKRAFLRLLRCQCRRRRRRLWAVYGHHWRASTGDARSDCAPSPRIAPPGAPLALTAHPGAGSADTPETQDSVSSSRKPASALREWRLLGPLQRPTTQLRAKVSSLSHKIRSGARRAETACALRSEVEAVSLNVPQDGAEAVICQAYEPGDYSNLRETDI
T3 sequence (P43140 whole entry): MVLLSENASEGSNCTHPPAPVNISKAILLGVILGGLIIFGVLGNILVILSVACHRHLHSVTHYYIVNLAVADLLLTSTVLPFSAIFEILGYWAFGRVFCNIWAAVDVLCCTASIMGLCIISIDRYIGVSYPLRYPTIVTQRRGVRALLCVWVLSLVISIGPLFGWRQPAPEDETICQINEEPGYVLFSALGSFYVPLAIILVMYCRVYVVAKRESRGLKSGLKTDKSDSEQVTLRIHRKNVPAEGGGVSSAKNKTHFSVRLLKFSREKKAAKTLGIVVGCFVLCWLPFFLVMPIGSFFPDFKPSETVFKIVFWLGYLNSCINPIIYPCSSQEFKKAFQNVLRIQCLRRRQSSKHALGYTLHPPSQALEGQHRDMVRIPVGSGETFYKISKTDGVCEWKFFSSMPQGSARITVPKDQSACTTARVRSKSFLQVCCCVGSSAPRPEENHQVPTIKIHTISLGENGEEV
Nature of the test: Ability to bind to alpha-1 adrenergic receptor in vitro in cortex of the rat brain using [3H]prazosin radioligand. It counts as tissue-based. Summed up: as §1

Test [10] has as its system Rattus norvegicus. In words: Effect of compound administered 60 min before the test in the forced swimming test in Rat (8 rats per group) at 20 mg/kg. It counts as functional. Summed up: as §2
Test [11] concerns Rattus norvegicus. In words: Effect of compound administered 60 min before the test in the forced swimming test in Rat (8 rats per group) at 10 mg/kg. It is filed as functional. Summed up: as §2
Test [12] has as its system Rattus norvegicus. Nature of the test: Effect of Compound administered 60 min before the test in the conflict drinking test in rat (n = 8 rats/group) at 2.5 mg/kg. It counts as functional. Summed up:
as §3

Test [13] concerns Rattus norvegicus. In words: Effect of compound administered 60 min before the test in the forced swimming test in Rat (8 rats per group) at 30 mg/kg. It is filed as functional. Summed up: as §2
The subject of test [14] is Rattus norvegicus. In words: Effect of compound administered 60 min before the test in the forced swimming test in Rat (8 rats per group) at 40 mg/kg. It is filed as functional. Summed up: as §2

Several values for one entry are separate records, joined by “and”; a condition that tells them apart may be missing. Equal values may be shown once.

Sequence of 5-hydroxytryptamine receptor 2A (P14842 whole entry): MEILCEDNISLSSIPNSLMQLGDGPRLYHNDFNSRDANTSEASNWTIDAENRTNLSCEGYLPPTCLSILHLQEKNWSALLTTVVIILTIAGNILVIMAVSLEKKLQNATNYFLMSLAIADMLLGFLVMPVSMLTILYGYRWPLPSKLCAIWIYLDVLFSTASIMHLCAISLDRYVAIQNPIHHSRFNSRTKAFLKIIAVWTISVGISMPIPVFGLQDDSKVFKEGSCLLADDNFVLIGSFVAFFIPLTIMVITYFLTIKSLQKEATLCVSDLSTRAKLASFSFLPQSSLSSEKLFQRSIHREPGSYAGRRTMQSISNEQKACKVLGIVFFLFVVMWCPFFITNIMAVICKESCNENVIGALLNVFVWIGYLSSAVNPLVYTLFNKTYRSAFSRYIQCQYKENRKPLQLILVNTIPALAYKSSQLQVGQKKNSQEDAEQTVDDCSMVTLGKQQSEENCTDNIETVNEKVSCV
Sequence of D(2) dopamine receptor (P61169 whole entry): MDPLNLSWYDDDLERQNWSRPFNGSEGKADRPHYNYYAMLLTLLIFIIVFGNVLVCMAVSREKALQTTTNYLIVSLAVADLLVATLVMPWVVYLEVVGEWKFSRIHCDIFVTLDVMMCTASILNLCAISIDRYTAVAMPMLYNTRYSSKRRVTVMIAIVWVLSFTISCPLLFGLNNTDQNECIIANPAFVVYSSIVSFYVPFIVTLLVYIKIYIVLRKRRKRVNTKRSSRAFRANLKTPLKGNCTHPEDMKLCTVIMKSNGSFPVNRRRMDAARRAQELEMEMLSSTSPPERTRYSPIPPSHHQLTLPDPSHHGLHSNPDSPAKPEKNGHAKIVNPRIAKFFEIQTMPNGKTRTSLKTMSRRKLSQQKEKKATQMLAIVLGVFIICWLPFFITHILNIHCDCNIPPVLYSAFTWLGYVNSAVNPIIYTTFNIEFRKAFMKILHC

On to `Cn1c(=O)c2c(nc3nc(NCCN4CCN(c5ccccc5)CC4)ccn32)n(C)c1=O`, for which the Functional profile result in [1] and in test [2] was “Antagonist” throughout. Moreover, the values for the Ki in test [3] and in test [4] were 11.5 nM and 326 nM, respectively.

As for `Cn1c(=O)c2c(nc3nc(NCCCN4CCN(c5ccccc5)CC4)c(Br)cn32)n(C)c1=O`, the Effect amounted to 73.1% in test [5], 491.9% in [7], 69.6% in test [10] and 64.4% in [11]. The Immobility time in test [5] was 173.9 s; in [10] it was 165.6 s; in test [11] it was 153.1 s. In addition, the inhibitory constant (Ki) in [6] was determined as 414 nM; in test [9], 11 nM; in [3], 11 nM; in test [4], 297 nM. Moreover, in test [7], the “No. of shocks accepted/5 min” value is 36.4. Moreover, in test [8], the Functional profile entry was “Agonist”.

As for `CN1C(=O)CN=C(c2ccccc2)c2cc(Cl)ccc21` [DIAZEPAM], the Effect in test [7] is 533.8%; in [12], 306.5% and 685.7%. Also, the “No. of shocks accepted/5 min” value in [7] is 41.1; in test [12] it was 23.6 and 52.8.

As to `CN(C)CCCN1c2ccccc2CCc2ccccc21` [IMIPRAMINE], the figures for the Effect in test [13], in test [14] and in test [10] were 63.3%, 52.7% and 81.9%, respectively. Further, the results for the Immobility time in test [13], in test [14] and in test [10] were 120.4 s, 99.7 s and 155 s, respectively.

As usually defined, the Ki is a dissociation constant, usually derived from enzyme kinetics or from competition with a known ligand. Higher therefore signals lower affinity.

(Values after ChEMBL document CHEMBL1137076, “New arylpiperazine 5-HT(1A) receptor ligands containing the pyrimido[2,1-f]purine fragment: synthesis, in vitro, and in vivo pharmacological evaluation” (J Med Chem, 2004).)
